The results in this text go back to ChEMBL document CHEMBL3997798, “Novel Selective Estrogen Receptor Downregulators (SERDs) Developed against Treatment-Resistant Breast Cancer” (J Med Chem, 2017).

One series deals with Plasma. Briefly: Drug uptake in mouse plasma at 100 mg/kg, po via gavage at 0.5 to 4 hrs post dose by LC-MS/MS analysis. Type of series: ADME, organism-based. As to conditions: in vivo; call rule not given here. The essentials: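 Plasma concentrations in mice were measured at 0.5 and 4 h after a 100 mg/kg oral dose given as a 0.5% CMC suspension.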
Series [1] is described as follows: Oral bioavailability in rat. Type of series: ADME, organism-based. As to conditions: in vivo.

For `Cc1ccc(C(=O)c2sc3cc(O)ccc3c2Oc2ccc(/C=C/C(=O)O)cc2)c(C)c1`, in the series with Plasma, the Drug uptake entry is reported as “Active”. On the same count and under the same terms, then `Cc1cc(Cl)cc(C)c1C(=O)c1sc2cc(O)ccc2c1Oc1ccc(/C=C/C(=O)O)cc1`, with “Active”. Turning to `Oc1ccc2c(c1)CC[C@H](c1ccccc1)[C@@H]2c1ccc(OCCN2CCCC2)cc1` [LASOFOXIFENE], the bioavailability in series [1] is above 60%. Turning to `Cc1cc(F)cc(C)c1C(=O)c1sc2cc(O)ccc2c1Oc1ccc(/C=C/C(=O)O)cc1` [RINTODESTRANT], the Drug uptake entry in the series on Plasma was “Active”.

A word on the bioavailability: it is dose-corrected exposure relative to a reference, in per cent. Low values mean poor availability, high ones good availability.
